ChEMBL document CHEMBL4261484, “Design, synthesis and anticonvulsant-analgesic activity of new N-[(phenoxy)alkyl]- and N-[(phenoxy)ethoxyethyl]aminoalkanols” (Medchemcomm, 2017)
Activity calls are given as the source filed them. The rule behind the calls is not given here.

Legend:
[1] = tested on: Mus musculus; experiment: Neurotoxicity in mouse assessed as motor impairment at 100 mg/kg, ip measured for one min by rotarod test; format: toxicity, organism-based; conditions: in vivo, 1 min
Method in brief: (§1)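 Mice trained on an accelerating rotarod, then tested at least 24 h later after ip pretreatment, on a rod turning at 10 rpm. Neurotoxicity was scored as failure to stay on the rod for one minute. Read-out is mice impaired over mice tested.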

[2] = tested on: Mus musculus; experiment: Anticonvulsant activity in mouse assessed as protection against maximal electroshock-induced seizures at 100 mg/kg, ip; format: functional, organism-based
Method in brief: (§2)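 Mice dosed ip; maximal seizures induced by auricular electroshock (25 mA, 500 V, 50 Hz, 0.2 s). Endpoint: hind-limb tonic extension; animals without it scored protected. Read-out is number protected over number tested.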

[3] = tested on: Mus musculus; experiment: Anticonvulsant activity in mouse assessed as protection against maximal electroshock-induced seizures at 30 mg/kg, ip; format: functional, organism-based; method in brief: as §2
[4] = tested on: Mus musculus; experiment: Toxicity in mouse at 30 mg/kg, ip measured during maximal electroshock seizure test; format: organism-based; conditions: in vivo
[5] = tested on: Mus musculus; experiment: Toxicity in mouse at 100 mg/kg, ip measured during maximal electroshock seizure test; format: organism-based; conditions: in vivo
[6] = tested on: Mus musculus; experiment: Neurotoxicity in mouse assessed as motor impairment at 30 mg/kg, ip measured for one min by rotarod test; format: toxicity, organism-based; conditions: in vivo, 1 min; method in brief: as §1
[7] = tested on: Mus musculus; experiment: Toxicity in mouse at 25 mg/kg, ip measured during maximal electroshock seizure test; format: organism-based; conditions: in vivo
[8] = tested on: Mus musculus; experiment: Anticonvulsant activity in ip dosed mouse assessed as protection against maximal electroshock-induced seizures; format: functional
Method in brief: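 Mice were dosed ip. Maximal seizures were induced by auricular electrodes (25 mA, 500 V, 50 Hz, 0.2 s). Absence of hind-limb tonic extension counted as protection. […] Motor impairment was scored on a 10 rpm rotarod, giving TD50 the same way.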

[9] = Neurotoxicity in ip dosed mouse assessed as motor impairment measured for one min by rotarod test; format: toxicity, organism-based; conditions: in vivo; method in brief: as §1
[10] = Protection index, ratio of TD50 for neurotoxicity in ip dosed mouse by rotarod test to ED50 for anticonvulsant activity in mouse by maximal electroshock seizure test; format: toxicity, organism-based; conditions: in vivo, read-out: Ratio TD50/ED50

Cc1cccc(Cl)c1OCCCCN[C@@H](C)CO
Activity [1]: Toxic

CCC(O)CNCCOCCOc1cc(Cl)ccc1C (racemic)
Activity [2]: Active
Activity [3]: inactive
Activity [1]: Toxic
Activity [4]: Non-Toxic
Activity [5]: Non-Toxic

Cc1ccc(Cl)c(OCCCCN[C@H](C)CO)c1
Activity [2]: Active
Activity [3]: inactive
Activity [1]: Toxic
Activity [6]: Non-Toxic
Activity [4]: Non-Toxic
Activity [5]: Non-Toxic

Cc1cccc(C)c1OCCCCNCC(C)O (racemic)
Activity [2]: Active
Activity [7]: Non-Toxic
ED50 [8]: 27.1 mg/kg
Activity [4]: Non-Toxic
Activity [5]: Non-Toxic
TD50 at 1 min [9]: 43.3 mg/kg
selectivity ratio [10]: 1.6

Cc1cccc(Cl)c1OCCCCN[C@H]1CC[C@H](O)CC1
Activity [2]: Active
ED50 [8]: 41.1 mg/kg
Activity [5]: Non-Toxic
TD50 at 1 min [9]: 50 mg/kg
selectivity ratio [10]: 1.22

CC[C@H](CO)NCCCCOc1cc(C)ccc1Cl
Activity [2]: Active
Activity [1]: Toxic
Activity [6]: Non-Toxic
Activity [4]: Non-Toxic
Activity [5]: Non-Toxic

Cc1ccc(Cl)c(OCCCCNC(C)CO)c1 (racemic)
Activity [2]: Active
Activity [3]: inactive
Activity [1]: Toxic
Activity [6]: Non-Toxic
Activity [4]: Non-Toxic
Activity [5]: Non-Toxic

CCC(CO)NCCCCOc1cc(C)ccc1Cl (racemic)
Activity [2]: Active
Activity [1]: Toxic
Activity [6]: Non-Toxic
Activity [4]: Non-Toxic
Activity [5]: Non-Toxic

CC[C@@H](CO)NCCOc1c(C)cccc1C
selectivity ratio [10]: 4.55

Cc1cccc(Cl)c1OCCOCCNC[C@H](O)c1ccccc1
Activity [1]: Toxic

CC[C@@H](CO)NCCCCOc1cc(C)ccc1Cl
Activity [2]: Active
Activity [3]: inactive
Activity [1]: Toxic
Activity [4]: Non-Toxic
Activity [5]: Non-Toxic

CCC(CO)NCCOCCOc1cc(C)ccc1Cl (racemic)
Activity [2]: Active
Activity [1]: Toxic
Activity [6]: Non-Toxic
